Measurements taken from ChEMBL document CHEMBL2203119, “Synthesis of retinoid enhancers based on 2-aminobenzothiazoles for anti-cancer therapy” (Bioorg Med Chem, 2012).
Activity calls are given as the source filed them. The rule behind the calls is not given here.

What was measured:
SH-SY5Y [1] = experiment: Anticancer activity against retinoid-sensitive human SH-SY5Y cells assessed as cell viability at 0.01 to 100 uM after 96 hrs by alamar blue assay; format: functional, cell-based
Outline: (§1)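 Alamar blue (resazurin) viability assay in SH-SY5Y or MDA-MB-231 cells grown in DMEM/L-glutamine/10% FCS, 37 °C, 5% CO2. After 24 h attachment in 6 replicate wells, cells were continuously exposed to serial dilutions for 96 h. Absorbance at 570 nm was read at 0 h and 5 h after reagent addition. Viability is % of matched 0.5% DMSO controls; mean ± SEM, three independent experiments.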

[2] = Upregulation of RARbeta2 mRNA expression in human BE(2)-C cells transfected with full-length human cloned RARbeta2 expressing pMEP4 vector at 10 uM after 24 hrs by quantitative real time PCR analysis relative to control; format: functional, cell-based
Outline: (§2)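 RARβ-pMEP4 BE(2)-C cells attached 24 h in duplicate wells of 6-well plates, then exposed 24 h to compound (1 or 10 μM), 13-cis-retinoic acid (10 μM), AC261066 (10 nM) or DMSO (0.05%). Total RNA isolated, RARβ2 mRNA quantified by real-time PCR as fold change versus control.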

[3] = Anticancer activity against human BE(2)-C cells transfected with pMEP4 empty vector assessed as reduction of cell viability at 10 uM after 72 hrs by Alamar blue assay; format: functional
Outline: (§3)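 BE(2)-C neuroblastoma cells stably carrying RARβ cDNA in pMEP4 episomal vector, or empty pMEP4, in DMEM with L-glutamine and 10% FCS at 37 °C, 5% CO2. Cells attached 24 h in 96-well plates, then treated 72 h. Alamar blue absorbance at 570 nm, viability expressed as percentage of negative control.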

[4] = Anticancer activity against human BE(2)-C cells transfected with full-length human cloned RARbeta2 expressing pMEP4 vector assessed as reduction of cell viability at 10 uM after 72 hrs by Alamar blue assay; format: functional; outline: as §3
[5] = Anticancer activity against human BE(2)-C cells transfected with pMEP4 empty vector assessed as reduction of cell viability at 20 uM after 72 hrs by Alamar blue assay; format: functional; outline: as §3
[6] = Anticancer activity against human BE(2)-C cells transfected with full-length human cloned RARbeta2 expressing pMEP4 vector assessed as reduction of cell viability at 20 uM after 72 hrs by Alamar blue assay; format: functional; outline: as §3
[7] = Anticancer activity against human BE(2)-C cells transfected with full-length human cloned RARbeta2 expressing pMEP4 vector assessed as reduction of cell viability at 5 uM after 96 hrs by Alamar blue assay relative to compound treated pMEP4 empty vector cloned cells; format: functional
Outline: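 RARβ-pMEP4 and empty-vector BE(2)-C cells attached 24 h in 96-well plates, then exposed to ligand at 5 μM for 96 h. Alamar blue absorbance read at 570 nm. Viability of RARβ-transfected cells expressed relative to empty-vector cells. Mean ± SEM from at least three replicates.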

[8] = Anticancer activity against human BE(2)-C cells transfected with pMEP4 empty vector assessed as reduction of cell viability at 1 uM after 72 hrs by Alamar blue assay; format: functional; outline: as §3
[9] = Cytotoxicity against human MRC5 cells assessed as reduction of cell viability at 1 uM after 96 hrs by alamar blue assay; format: cell-based; conditions: read-out: INH
Outline: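 MRC-5 cells attached 24 h in 96-well plates, exposed to compound at 1 μM for 96 h. Viability by Alamar blue absorbance at 570 nm versus DMSO (0.5%) control.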

[10] = Anticancer activity against human BE(2)-C cells transfected with full-length human cloned RARbeta2 expressing pMEP4 vector assessed as reduction of cell viability at 1 uM after 72 hrs by Alamar blue assay; format: functional; outline: as §3
MDA-MB-231 [11] = experiment: Anticancer activity against retinoid-resistant human MDA-MB-231 cells assessed as reduction of cell viability at 1 uM after 96 hrs by alamar blue assay; format: functional; conditions: MDA-MB-231, 96 h; outline: as §1
SH-SY5Y [12] = experiment: Anticancer activity against retinoid-sensitive human SH-SY5Y cells assessed as reduction of cell viability at 0.1 uM after 96 hrs by alamar blue assay; format: functional; outline: as §1
SH-SY5Y [13] = experiment: Anticancer activity against retinoid-sensitive human SH-SY5Y cells assessed as reduction of cell viability at 1 uM after 96 hrs by alamar blue assay; format: functional; outline: as §1
[14] = Upregulation of RARbeta2 mRNA expression in human BE(2)-C cells transfected with full-length human cloned RARbeta2 expressing pMEP4 vector at 1 uM after 24 hrs by quantitative real time PCR analysis relative to control; format: functional, cell-based; outline: as §2
[15] = Upregulation of RARbeta2 mRNA expression in human BE(2)-C cells transfected with full-length human cloned RARbeta2 expressing pMEP4 vector at 10 nM after 24 hrs by quantitative real time PCR analysis relative to control; format: functional, cell-based; outline: as §2
SH-SY5Y [16] = experiment: Anticancer activity against retinoid-sensitive human SH-SY5Y cells assessed as reduction of cell viability at 10 uM after 96 hrs by alamar blue assay; format: functional; outline: as §1
SH-SY5Y [17] = experiment: Anticancer activity against retinoid-sensitive human SH-SY5Y cells assessed as reduction of cell viability at 20 uM after 96 hrs by alamar blue assay; format: functional; outline: as §1
MDA-MB-231 [18] = experiment: Anticancer activity against retinoid-resistant human MDA-MB-231 cells assessed as reduction of cell viability at 20 uM after 96 hrs by alamar blue assay; format: functional; conditions: MDA-MB-231, 96 h; outline: as §1

For `O=C(Nc1nc2ccccc2s1)C(=O)c1c[nH]c2ccccc12`, the Activity (SH-SY5Y [1]) was “inactive”.
In the case of `O=C(CCc1c[nH]c2ccccc12)Nc1nc2ccccc2s1`, the fold change (FC) [2] is reported as 1.5, the Activity [3] is reported as 38% and the Activity [4] is reported as 53%.
In the case of `CCOc1ccc2nc(NC(=O)Cc3c[nH]c4ccccc34)sc2c1`, the inhibition at 20 µM [5] is reported as 29% and the inhibition at 20 µM [6] is reported as 39%.
For `Cc1ccc(NC(=O)c2cc3c(C)nn(CC(C)C)c3s2)c(O)c1`, the inhibition at 5 µM [7] was 20%.
With `Cc1cc(C(=O)CSc2nnnn2C2CC2)c(C)n1C1CC1` the inhibition at 5 µM [7] was 20%.
For `O=C(Cc1c[nH]c2ccccc12)Nc1nc2ccc(Cl)cc2s1`, the inhibition at 20 µM [5] was 43% and the inhibition at 20 µM [6] was 48%.
`Cc1nnc(SCc2nnc(-c3cccs3)o2)n1-c1ccccc1` gave an inhibition at 5 µM [7] of 20%.
For `O=C(CCSc1ccccc1)Nc1ccc(-c2cn3ccsc3n2)cc1`, the inhibition at 5 µM [7] was 20%.
For `O=C(Cc1c[nH]c2ccccc12)Nc1nc2ccccc2s1`, the inhibition at 1 µM [8] was 38%, the cytotoxicity at 96 h, 1 µM [9] was 20% and the inhibition at 1 µM [10] was 50%. It also gave an inhibition at 1 µM (MDA-MB-231 [11]) of 58%, an inhibition at 0.1 µM (SH-SY5Y [12]) of 12% and an inhibition at 1 µM (SH-SY5Y [13]) of 55%. It also gave a fold change (FC) [14] of 2.1.
`CC1(C)Cc2cccc(OCc3nnc(-c4ccccc4)o3)c2O1` gave an inhibition at 5 µM [7] of 20%.
Work on `Cn1cnnc1SCc1nnc(-c2ccc(Br)s2)o1` yielded an inhibition at 5 µM [7] of 20%.
Compound `CC1=C(/C=C/C(C)=C/C=C/C(C)=C\C(=O)O)C(C)(C)CCC1` [ISOTRETINOIN] has a cytotoxicity at 96 h, 1 µM [9] of 10% and a fold change (FC) [2] of 9.3.
`CCCCOCCOc1nc(-c2ccc(C(=O)O)c(F)c2)sc1C` gave a fold change (FC) [15] of 2.7.
With `Cc1cccc2sc(NC(=O)CNC(=O)Cc3ccccc3)nc12` the inhibition at 5 µM [7] was 20%.
With `N[C@@H](Cc1ccccc1)C(=O)NCC(=O)Nc1nc2ccccc2s1` the inhibition at 10 µM (SH-SY5Y [16]) was 13%, the inhibition at 20 µM (SH-SY5Y [17]) was 50% and the inhibition at 20 µM (MDA-MB-231 [18]) was 50%.
For `Cc1nn(CC(C)C)c2sc(C(=O)Nc3nc4ccccc4[nH]3)cc12`, the inhibition at 5 µM [7] was 20%.
